ChEMBL document CHEMBL3286282, “Synthesis and antiproliferative activity of novobiocin analogues as potential hsp90 inhibitors” (Eur J Med Chem, 2014)
Active and inactive are the calls of the source. The rule behind the calls is not given here.

Legend:
[1] = Retardation factor of the compound using CH2Cl2/AcOEt at ratio of 95:5 as solvent system; assay type: physicochemical
MCF7 [2] = assay: Antiproliferative activity against ER-positive human MCF7 cells assessed as cell viability at 0.1 mM after 72 hrs by MTT assay; assay type: functional; details: MCF7, 72 h, read-out: Activity
Summary of the method: (§1)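 MCF-7 (ER-positive) cells in DMEM with 2 mM L-glutamine, penicillin/streptomycin and 10% charcoal-treated FCS, seeded at 2500-5000 cells/well. Drugs added 24 h later in serial dilutions from 10 mM DMSO stocks, then exposed 72 h. MTT (500 µg/mL) for 3 h at 37 °C, formazan dissolved in DMSO, A570 read minus A650. Sextuplicates, three experiments.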

[3] = Retardation factor of the compound using Et2O as solvent system; assay type: physicochemical
MCF7 [4] = assay: Growth inhibition of ER-positive human MCF7 cells after 72 hrs by MTT assay; assay type: functional; details: MCF7, 72 h; summary of the method: as §1
[5] = molecular target: Heat shock protein HSP 90-beta (Homo sapiens) (UniProt P08238); assay: Inhibition of HSP90 in human MCF7 cells assessed as ER-alpha degradation at 100 uM after 24 hrs by western blot analysis; assay type: cell-based
Heat shock protein HSP 90-beta (Homo sapiens), sequence (P08238 whole entry): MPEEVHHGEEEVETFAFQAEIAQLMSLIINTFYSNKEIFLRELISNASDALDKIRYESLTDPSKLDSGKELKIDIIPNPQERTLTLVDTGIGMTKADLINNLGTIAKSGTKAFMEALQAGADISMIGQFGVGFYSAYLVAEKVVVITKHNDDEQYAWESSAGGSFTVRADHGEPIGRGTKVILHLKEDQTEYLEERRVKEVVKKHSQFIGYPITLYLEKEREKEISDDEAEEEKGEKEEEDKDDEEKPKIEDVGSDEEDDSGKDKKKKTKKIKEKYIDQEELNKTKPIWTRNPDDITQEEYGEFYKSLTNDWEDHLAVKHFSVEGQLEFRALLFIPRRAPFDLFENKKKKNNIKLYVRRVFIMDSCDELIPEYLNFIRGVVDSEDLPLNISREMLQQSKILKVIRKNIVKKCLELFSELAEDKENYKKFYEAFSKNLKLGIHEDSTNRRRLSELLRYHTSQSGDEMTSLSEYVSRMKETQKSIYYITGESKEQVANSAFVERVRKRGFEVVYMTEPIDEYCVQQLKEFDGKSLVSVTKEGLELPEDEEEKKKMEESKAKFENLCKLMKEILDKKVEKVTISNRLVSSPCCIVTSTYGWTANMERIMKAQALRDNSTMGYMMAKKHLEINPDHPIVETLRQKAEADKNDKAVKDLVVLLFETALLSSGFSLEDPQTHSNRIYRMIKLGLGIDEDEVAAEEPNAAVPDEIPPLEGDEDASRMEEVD
Summary of the method: (§2)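 MCF-7 cells grown to 50% confluence, exposed to 100 µM for 24 h with or without MG132 (5 µM). Lysed in Tris-HCl pH 7.5/NaCl/EGTA/Triton X-100 buffer with phosphatase and protease inhibitors. 20 µg protein run on SDS-PAGE. ERα probed with D12 monoclonal antibody (1 µg/mL, overnight 4 °C), detected by biotin/avidin-peroxidase. Nonspecific band used as loading control; DMSO as vehicle.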

[6] = Retardation factor of the compound using CH2Cl2 as solvent system; assay type: physicochemical
MDA-MB-231 [7] = assay: Antiproliferative activity against human MDA-MB-231 cells assessed as inhibition of cell proliferation; assay type: functional, cell-based
IGROV-1 = assay: Antiproliferative activity against human IGROV1 cells assessed as inhibition of cell proliferation; assay type: functional, cell-based
MCF7 [8] = assay: Antiproliferative activity against human MCF7 cells assessed as inhibition of cell proliferation; assay type: functional, cell-based
LP-1 = assay: Growth inhibition of human LP-1 cells after 72 hrs by MTS assay; assay type: functional; details: LP-1, 72 h
Summary of the method: (§3)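 Myeloma RPMI 8226 and LP-1 cells and prostate PC-3 cells, grown in RPMI 1640 with 2 mM L-glutamine and 10% heat-inactivated FBS, seeded at 2500-5000 cells/well. Drug dilutions added after 24 h. After 72 h, MTS reagent added and A492 read 2 or 3 h later. Run in triplicate, with each experiment done at least twice. GI50 taken relative to vehicle-treated cells.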

MCF7 [9] = assay: Cell cycle arrest in human MCF7 cells assessed as accumulation at G2/M phase at 100 uM after 72 hrs by flow cytometry (reference value: 19%); assay type: functional
Summary of the method: (§4)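 MCF-7 cells at 1.3 x 10^5 cells/mL exposed to 100 µM for 48 or 72 h, with DMSO control. Cells fixed in PBS/ethanol (30/70), then 10^4 cells incubated 30 min in PBS/0.2% Triton X-100/1 mM EDTA with propidium iodide (50 µg/mL) and RNase (0.5 mg/mL). Flow cytometry gave % cells per phase, with sub-G1 counted as apoptotic. Mean of two independent experiments.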

MCF7 [10] = assay: Cell cycle arrest in human MCF7 cells assessed as accumulation at G2/M phase at 100 uM after 48 hrs by flow cytometry (reference value: 7%); assay type: functional; summary of the method: as §4
Caco-2 = assay: Antiproliferative activity against human Caco2 cells assessed as inhibition of cell proliferation; assay type: functional, cell-based
MCF7 [11] = assay: Cell cycle arrest in human MCF7 cells assessed as accumulation at subG1 phase at 100 uM after 48 hrs by flow cytometry (reference value: 5%); assay type: functional; summary of the method: as §4
MCF7 [12] = assay: Cell cycle arrest in human MCF7 cells assessed as accumulation at S phase at 100 uM after 72 hrs by flow cytometry (reference value: 20.5%); assay type: functional; summary of the method: as §4
MCF7 [13] = assay: Cell cycle arrest in human MCF7 cells assessed as accumulation at G0/G1 phase at 100 uM after 72 hrs by flow cytometry (reference value: 60.5%); assay type: functional; summary of the method: as §4
MCF7 [14] = assay: Cell cycle arrest in human MCF7 cells assessed as accumulation at G0/G1 phase at 100 uM after 48 hrs by flow cytometry (reference value: 87%); assay type: functional; summary of the method: as §4
MCF7 [15] = assay: Cell cycle arrest in human MCF7 cells assessed as accumulation at subG1 phase at 100 uM after 72 hrs by flow cytometry (reference value: 9.5%); assay type: functional; summary of the method: as §4
MDA-MB-231 [16] = assay: Growth inhibition of ER-negative human MDA-MB-231 cells after 72 hrs by MTT assay; assay type: functional; details: MDA-MB-231, 72 h
Summary of the method: (§5)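 ER-negative MDA-MB-231 cells and tamoxifen- or Faslodex-resistant MCF-7 cells, grown in DMEM with 10% charcoal-treated FCS and seeded at 2500-5000 cells/well. Drug serial dilutions added after 24 h from 10 mM DMSO stocks. After 72 h, MTT at 500 µg/mL for 3 h at 37 °C, then A570 read minus A650.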

MCF7 [17] = assay: Cell cycle arrest in human MCF7 cells assessed as accumulation at S phase at 100 uM after 48 hrs by flow cytometry (reference value: 6%); assay type: functional; summary of the method: as §4
RPMI-8226 = assay: Growth inhibition of human RPMI8226 cells after 72 hrs by MTS assay; assay type: functional; details: RPMI-8226, 72 h; summary of the method: as §3
PC-3 = assay: Growth inhibition of human PC3 cells after 72 hrs by MTS assay; assay type: functional; details: PC-3, 72 h; summary of the method: as §3
Ishikawa = assay: Antiproliferative activity against human Ishikawa cells assessed as inhibition of cell proliferation; assay type: functional, cell-based
[18] = Retardation factor of the compound using CH2Cl2/MeOH at ratio of 9:1 as solvent system; assay type: physicochemical
[19] = Retardation factor of the compound using CH2Cl2/MeOH at ratio of 95:5 as solvent system; assay type: physicochemical
[20] = Retardation factor of the compound using c-hexane/AcOEt at ratio of 6:4 as solvent system; assay type: physicochemical
[21] = Retardation factor of the compound using CH2Cl2/AcOEt at ratio of 9:1 as solvent system; assay type: physicochemical
[22] = Retardation factor of the compound using c-hexane/AcOEt at ratio of 8:2 as solvent system; assay type: physicochemical
[23] = molecular target: Heat shock protein HSP 90-beta (Homo sapiens) (UniProt P08238); assay: Inhibition of HSP90 in human MCF7 cells assessed as induction of Cdk4 degradation at 100 uM after 24 hrs by western blot analysis; assay type: cell-based
MCF7 [24] = assay: Ratio of novobiocin GI50 to compound GI50 for human MCF7 cells; assay type: functional
[25] = molecular target: Heat shock protein HSP 90-beta (Homo sapiens) (UniProt P08238); assay: Inhibition of HSP90 in human MCF7 cells assessed as ER-alpha degradation at 100 uM after 24 hrs by western blot analysis in presence of proteasome inhibitor MG132; assay type: cell-based; summary of the method: as §2
[26] = molecular target: Heat shock protein HSP 90-beta (Homo sapiens) (UniProt P08238); assay: Inhibition of HSP90 in human MCF7 cells assessed as induction of Raf degradation at 100 uM after 24 hrs by western blot analysis; assay type: cell-based
MCF7 [27] = assay: Growth inhibition of tamoxifen-resistant human MCF7 cells after 72 hrs by MTT assay; assay type: functional; details: MCF7, 72 h; summary of the method: as §5
[28] = Retardation factor of the compound using Et2O/c-hexane at ratio of 8:2 as solvent system; assay type: physicochemical
MCF7 [29] = assay: Growth inhibition of Faslodex-resistant human MCF7 cells after 72 hrs by MTT assay; assay type: functional; details: MCF7, 72 h; summary of the method: as §5
[30] = molecular target: Heat shock protein HSP 90-beta (Homo sapiens) (UniProt P08238); assay: Inhibition of HSP90 in human MCF7 cells assessed as induction of Her2 degradation at 100 uM after 24 hrs by western blot analysis; assay type: cell-based
[31] = Retardation factor of the compound using CH2Cl2/c-hexane at ratio of 9:1 as solvent system; assay type: physicochemical

COc1cc(C#Cc2cc3c(OS(=O)(=O)c4ccc(C)cc4)c(NC(=O)c4ccc5c(c4)CCC(C)(C)O5)c(=O)oc3c(C)c2OC)cc(OC)c1OC
Rf [1]: 0.48
viability at 100 µM (MCF7 [2]): 92%

Cc1c(O)ccc2c(OS(=O)(=O)c3ccc4ccccc4c3)c(NC(=O)c3ccc4c(c3)CCC(C)(C)O4)c(=O)oc12
viability at 100 µM (MCF7 [2]): 33%
Rf [3]: 0.3
GI50 (MCF7 [4]): 67 µM
ER-alpha degradation (active/inactive) [5]: Active

COc1ccc(-c2cc3c(OS(=O)(=O)c4ccc(C)cc4)c(NC(=O)c4ccc5c(c4)CCC(C)(C)O5)c(=O)oc3c(C)c2OC)cc1
viability at 100 µM (MCF7 [2]): 89%
Rf [6]: 0.27

COc1ccc(C(=O)Nc2cc3cc(Br)ccc3n(C)c2=O)cc1
IC50 (MDA-MB-231 [7]): 2 µM
IC50 (IGROV-1): 5 µM
IC50 (MCF7 [8]): 7 µM
GI50 (LP-1): 6.2 µM
Activity (MCF7 [9]): 41.5%
Activity (MCF7 [10]): 48%
IC50 (Caco-2): 8 µM
Activity (MCF7 [11]): 29.5%
Activity (MCF7 [12]): 18.09%
viability at 100 µM (MCF7 [2]): 10%
Activity (MCF7 [13]): 40.43%
Activity (MCF7 [14]): 34.81%
Activity (MCF7 [15]): 47%
GI50 (MDA-MB-231 [16]): 2 µM
Activity (MCF7 [17]): 17.14%
GI50 (RPMI-8226): 5 µM
GI50 (MCF7 [4]): 7 µM
GI50 (PC-3): 10 µM
IC50 (Ishikawa): 2 µM

C#Cc1cc2c(OS(=O)(=O)c3ccc(C)cc3)c(NC(=O)c3ccc4c(c3)CCC(C)(C)O4)c(=O)oc2c(C)c1OC
Rf [1]: 0.5
viability at 100 µM (MCF7 [2]): 82%

COc1c(C#CCN(C)C)cc2c(OS(=O)(=O)c3ccc(C)cc3)c(NC(=O)c3ccc4c(c3)CCC(C)(C)O4)c(=O)oc2c1C
viability at 100 µM (MCF7 [2]): 96%
Rf [18]: 0.22

Cc1c(O)ccc2c(NCCN3CCOCC3)c(NC(=O)c3ccc4c(c3)CCC(C)(C)O4)c(=O)oc12
Rf [19]: 0.2
viability at 100 µM (MCF7 [2]): 87%

Cc1ccc(S(=O)(=O)Oc2c(NC(=O)c3ccc4c(c3)CCC(C)(C)O4)c(=O)oc3c(C)c(O)c(Br)cc23)cc1
Rf [20]: 0.39
viability at 100 µM (MCF7 [2]): 65%

Cc1c(O)ccc2c(OS(=O)(=O)c3ccc4cccnc4c3)c(NC(=O)c3ccc4c(c3)CCC(C)(C)O4)c(=O)oc12
viability at 100 µM (MCF7 [2]): 22%
Rf [21]: 0.28
GI50 (MCF7 [4]): 64 µM
ER-alpha degradation (active/inactive) [5]: Active

COc1c(Br)cc2c(OC)c(NC(=O)c3ccc4c(c3)CCC(C)(C)O4)c(=O)oc2c1C
Rf [1]: 0.59
viability at 100 µM (MCF7 [2]): 90%
Rf [22]: 0.19

COc1ccc(C#Cc2cc3c(OS(=O)(=O)c4ccc(C)cc4)c(NC(=O)c4ccc5c(c4)CCC(C)(C)O5)c(=O)oc3c(C)c2OC)cc1
viability at 100 µM (MCF7 [2]): 89%
Rf [6]: 0.2

Cc1c(O)ccc2c(OS(=O)(=O)c3cccs3)c(NC(=O)c3ccc4c(c3)CCC(C)(C)O4)c(=O)oc12
viability at 100 µM (MCF7 [2]): 62%
Rf [21]: 0.23

Cc1c(O)ccc2c(OS(C)(=O)=O)c(NC(=O)c3ccc4c(c3)CCC(C)(C)O4)c(=O)oc12
Rf [20]: 0.14
viability at 100 µM (MCF7 [2]): 61%

CO[C@@H]1[C@@H](OC(N)=O)[C@@H](O)[C@H](Oc2ccc3c(O)c(NC(=O)c4ccc(O)c(CC=C(C)C)c4)c(=O)oc3c2C)OC1(C)C [NOVOBIOCIN]
GI50 (MCF7 [4]): 260 µM

CC(=O)OC[C@H]1O[C@@H](Oc2ccc3c(OS(=O)(=O)c4ccc(C)cc4)c(NC(=O)c4ccc5c(c4)CCC(C)(C)O5)c(=O)oc3c2C)[C@H](OC(C)=O)[C@@H](OC(C)=O)[C@@H]1OC(C)=O
GI50 (LP-1): 5 µM
Activity (MCF7 [9]): 60%
Activity (MCF7 [10]): 55%
inhibition [23]: inactive
Ratio (MCF7 [24]): 40
inhibition [25]: inactive
Activity (MCF7 [11]): 13%
Activity (MCF7 [12]): 9.5%
viability at 100 µM (MCF7 [2]): 10%
Activity (MCF7 [13]): 30%
Activity (MCF7 [14]): 40%
Activity (MCF7 [15]): 27%
GI50 (MDA-MB-231 [16]): 10 µM
inhibition [26]: inactive
Activity (MCF7 [17]): 5.5%
GI50 (RPMI-8226): 2.5 µM
GI50 (MCF7 [4]): 6 µM
GI50 (MCF7 [27]): 30 µM
GI50 (PC-3): 25 µM
Rf [28]: 0.14
GI50 (MCF7 [29]): 25 µM
ER-alpha degradation (active/inactive) [5]: Active
inhibition [30]: inactive

Cc1ccc(S(=O)(=O)Oc2c(NC(=O)c3ccc4c(c3)CCC(C)(C)O4)c(=O)oc3c(C)c(O)ccc23)cc1
inhibition [25]: inactive
ER-alpha degradation (active/inactive) [5]: Active

COc1c(C#Cc2ccccc2)cc2c(OS(=O)(=O)c3ccc(C)cc3)c(NC(=O)c3ccc4c(c3)CCC(C)(C)O4)c(=O)oc2c1C
viability at 100 µM (MCF7 [2]): 90%
Rf [31]: 0.1

CC(=O)OC[C@H]1O[C@@H](Oc2ccc3c(N)c(NC(=O)c4ccc5c(c4)CCC(C)(C)O5)c(=O)oc3c2C)[C@H](OC(C)=O)[C@@H](OC(C)=O)[C@@H]1OC(C)=O
viability at 100 µM (MCF7 [2]): 71%
Rf [28]: 0.17
